For assay [1], the species on record is Rattus norvegicus. Nature of the assay: Compound was evaluated for its ovulating activity in anti-ovulatory assay (AOA) by using 10 rats at the dose of 2 microgram. Type of assay: functional. Put shortly: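 Standard antiovulatory assay in 4-day cycling female rats, 10 rats per dose group. Each analogue was given at the stated dose in μg per rat, and the read-out was the number of rats ovulating out of 10.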

For assay [2], the species on record is Rattus norvegicus. As to the kind of experiment: In vitro histamine release from isolated rat mast cells. Type of assay: functional. As to conditions: read-out: ED50 (the source's name). A digest of the protocol: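 Histamine release from rat mast cells in vitro, run in duplicate with mast cells from three different rats. LHRH and Nal-Arg standards were included with each set of analogues. The read-out was the ED50 in μg/mL, reported as mean ± SEM.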

The text below walks through data of ChEMBL document CHEMBL1126163, “Decreased histamine release by luteinizing hormone-releasing hormone antagonists obtained upon translocation of the cationic amino acid from position 8 to position 7” (1992).

In brackets after ≈: the same amount, converted by molar mass. Where a SMILES comes first, the peptide text is derived from it. [ ]: non-standard residue; d: D form. The star is where a group is joined. dPhe(4-Cl) = N[C@H](Cc1ccc(Cl)cc1)C(=O)O; d2Nal = N[C@H](Cc1ccc2ccccc2c1)C(=O)O; Lys(iPr) = CC(C)NCCCC[C@H](N)C(=O)O; d3Pal = N[C@H](Cc1cccnc1)C(=O)O; Nicotinoyl = O=C(c1cccnc1)*

As to `CC(=O)N[C@H](Cc1ccc2ccccc2c1)C(=O)N[C@H](Cc1ccc(Cl)cc1)C(=O)N[C@H](Cc1cccnc1)C(=O)N[C@@H](CO)C(=O)N[C@@H](CCCCNC(=O)c1ccccn1)C(=O)N[C@H](CCCCNC(=O)c1ccccn1)C(=O)N[C@@H](CCCCNC(C)C)C(=O)N[C@@H](CCCCNC(=O)c1cccnc1)C(=O)N1CCC[C@H]1C(=O)N[C@H](C)C(N)=O`, in the assay filed under Rattus norvegicus [1], the AOA is recorded as 8. Moreover, the EC50 in the assay listed under Rattus norvegicus [2] came out at 70 µg/mL (≈ 40.9 µM). For `CC(=O)N[C@H](Cc1ccc2ccccc2c1)C(=O)N[C@H](Cc1ccc(Cl)cc1)C(=O)N[C@H](Cc1c[nH]c2ccccc12)C(=O)N[C@@H](CO)C(=O)N[C@@H](Cc1ccc(O)cc1)C(=O)N[C@H](CCCN=C(N)N)C(=O)N[C@@H](CCCN=C(N)N)C(=O)N[C@@H](CC(C)C)C(=O)N1CCC[C@H]1C(=O)N[C@H](C)C(N)=O` the same measures were 10 and 2.4 µg/mL (≈ 1.63 µM). Consider `CC(=O)N[C@H](Cc1ccc2ccccc2c1)C(=O)N[C@H](Cc1ccc(Cl)cc1)C(=O)N[C@H](Cc1c[nH]c2ccccc12)C(=O)N[C@@H](CO)C(=O)N[C@@H](Cc1ccc(O)cc1)C(=O)N[C@H](CCCN=C(N)N)C(=O)N[C@@H](CC(C)C)C(=O)N[C@@H](CCCN=C(N)N)C(=O)N1CCC[C@H]1C(=O)N[C@H](C)C(N)=O` (Ac-[d2Nal][dPhe(4-Cl)][dW]SY[dR]LRP[dA]-NH2), for which the EC50 in the assay filed under Rattus norvegicus [2] stood at 0.1 µg/mL (≈ 0.0681 µM). In the case of `CC(=O)N[C@H](Cc1ccc2ccccc2c1)C(=O)N[C@H](Cc1ccc(Cl)cc1)C(=O)N[C@H](Cc1cccnc1)C(=O)N[C@@H](CO)C(=O)N[C@@H](CCCCNC(=O)c1cccnc1)C(=O)N[C@H](CCCCNC(=O)c1cccnc1)C(=O)N[C@@H](CC(C)C)C(=O)N[C@@H](CCCCNC(C)C)C(=O)N1CCC[C@H]1C(=O)N[C@H](C)C(N)=O` [Antide] (Ac-[d2Nal][dPhe(4-Cl)][d3Pal]SK(Nicotinoyl)[dK](Nicotinoyl)L[Lys(iPr)]P[dA]-NH2), the EC50 in the assay filed under Rattus norvegicus [2] was greater than 300 µg/mL.
